Assay results as given in paper PMC5413378 (Cancer research, 2017).

Experiments:
[1] = test system: caspase-3 and poly(ADP-ribose) polymerase (PARP); experiment: Caspase-3 and PARP cleavage by immunoblotting; type: cell-based, human; conditions: as low as
[2] = test system: MDA-MB-453 xenograft model; experiment: MDA-MB-453 xenograft efficacy study; type: in vivo; conditions: for weight loss or apparent toxicity: MDA-MB-453 model
Outline: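 Five million MDA-MB-453 cells were implanted subcutaneously in SCID mice, which were randomised at tumour size 80-200 mm3. Dosing was IV in 10% PEG400: 3% Cremophor: 87% PBS, or oral in 2% TPGS: 98% PEG200. Tumours and body weight were measured every 2-3 days. Volume was (length×width2)/2, and TGI (%) = (Vc-Vt)/(Vc-Vo)×100 using medians. Two-tailed t test versus vehicle; n=7-8.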

[3] = test system: MDA-MB-468 xenograft model; experiment: MDA-MB-468 xenograft efficacy study; type: in vivo, SCID mice; conditions: 10 mg/kg, IV, 3 times per week for 2-3 weeks
normal mouse tissues = experiment: Toxicity in immune-competent Balb/c mice; type: in vivo; conditions: 5 mg/kg intravenously, daily, 5 days a week for 2 weeks
Outline: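 Immune-competent Balb/c mice received test compound intravenously, daily, 5 days a week for 2 weeks. Animals were sacrificed at the end of treatment, and tissues were examined for damage.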

MDA-MB-468 cells = experiment: Proteomic profiling; type: cell-based, human; conditions: 2 h
BRD4 = BRD4 (Mus musculus, UniProt Q9ESU6); experiment: BRD4 protein in mouse liver tissue; type: in vivo; conditions: single dose 5 mg/kg
[4] = PK analysis in MDA-MB-468 xenograft model; type: in vivo, mice; conditions: MDA-MB-468 model
TNBC cell lines [5] = experiment: CellTiter Glo cell viability assay in a panel of 13 TNBC cell lines; type: cell-based, human; conditions: for IC50: read-out: IC50 growth inhibition, in 9 of the 13 cell lines, 4 days
BRD2, BRD3 and BRD4 = experiment: BET protein depletion by immunoblotting in TNBC cell lines; type: cell-based, human; conditions: for concentration giving near-complete depletion of BRD2-4 proteins / effect on BET protein levels: TNBC cell lines; for effect on BET protein levels: immunoblotting
MCL1 = MCL1 expression by qRT-PCR and immunoblotting; type: cell-based, human; conditions: for expression of BRD2 and MCL1: MDA-MB-468 cells, 12 h immunoblotting, JQ1 2000 nM, dBET1 500 nM
[6] = PK analysis in MDA-MB-231 xenograft model; type: in vivo, mice; conditions: MDA-MB-231 model
[7] = test system: MDA-MB-231 xenograft model; experiment: MDA-MB-231 xenograft efficacy study; type: in vivo; conditions: for antitumor activity: IV; for weight loss or overt toxicity: MDA-MB-231 model
Outline: (§1)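 SCID mice bearing MDA-MB-231 xenografts or serially passaged WHIM24 PDX tumours were randomised once tumours reached 80-200 mm3. Test compound was given IV in 10% PEG400: 3% Cremophor: 87% PBS, 3 times per week for 3 weeks. Tumour size and body weight were measured 2-3 times weekly. Volume was (length×width2)/2, and TGI used group medians. Data are mean ± SEM (n=7-8), with two-tailed t test versus vehicle.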

WHIM24 PDX model = experiment: WHIM24 PDX efficacy study; type: in vivo; conditions: for antitumor activity: 3 times per week for 3 weeks; for weight loss or apparent toxicity: WHIM24 model
Outline: as §1

TNBC cell lines [8] = type: cell-based, human
BET proteins [9] = experiment: Pharmacodynamic analysis in WHIM24 tumors; type: in vivo, SCID mice
[10] = Pharmacokinetics in WHIM24 tumor-bearing mice; type: in vivo; conditions: single dose 10 mg/kg, at 1 and 3 h; concentrations diminished rapidly
BET proteins [11] = experiment: PD analysis in MDA-MB-468 xenograft tumors; type: in vivo, SCID mice; conditions: single dose 5 mg/kg, 1-3 h post drug exposure
BET proteins [12] = experiment: PD analysis in MDA-MB-231 xenograft tumors; type: in vivo, SCID mice; conditions: single dose 5 mg/kg, 1-3 h post drug exposure
BET proteins [13] = experiment: Binding to BET proteins
TNBC cell lines [14] = experiment: Annexin V-PI apoptosis flow cytometry analysis; type: cell-based, human

SMILES: CCn1nc(C2CC2)cc1Nc1nc(C(=O)NCCCOCCOCCOCCCNc2cccc3c2C(=O)N(C2CCC(=O)NC2=O)C3=O)nc2[nH]c3cc(-c4c(C)noc4C)c(OC)cc3c12 (stereo not drawn) [BETd-246]
- lowest concentration giving profound cleavage of caspase-3 and PARP [1]: 10 nM
- weight loss or apparent toxicity [2]: No significant weight loss
- antitumor activity [3]: no antitumor activity
- toxicity in normal mouse tissues (normal mouse tissues): no significant toxicity
- decrease of BRD2, BRD3 and BRD4 protein levels (MDA-MB-468 cells; 100 nM, MDA-MB-468, p<0.05, only proteins decreased out of ~5500 quantified): ≥ 2 fold
- BRD4 protein in mouse liver tissue (BRD4): effectively reduce BRD4 protein
- drug exposure in plasma and xenograft tumor tissue [4]: very limited drug exposure
- IC90 (TNBC cell lines [5]; in 7 of the 13 cell lines): < 100 nM
- IC50 (TNBC cell lines [5]): < 10 nM
- concentration giving near-complete depletion of BRD2-4 proteins (BRD2, BRD3 and BRD4; 1 h treatment): 30 to 100 nM
- concentration giving near-complete depletion of BRD2-4 proteins (BRD2, BRD3 and BRD4; 3 h treatment): 10 to 30 nM
- lowest concentration giving significant down-regulation of MCL1 mRNA (MCL1; as low as, MDA-MB-468, 8 h, qRT-PCR): 10 nM
- drug exposure in plasma and xenograft tumor tissue [6]: very limited drug exposure
- antitumor activity ([7]; 10 mg/kg, 3 times per week for 2-3 weeks): very limited
- weight loss or overt toxicity [7]: Neither BETd-246 nor BETd-260 caused significant weight loss
- antitumor activity (WHIM24 PDX model; 5 mg/kg, IV): effectively inhibited WHIM24 tumor growth
- antitumor activity (WHIM24 PDX model; 10 mg/kg, during treatment): partial tumor regression
- weight loss or apparent toxicity (WHIM24 PDX model): Neither BETi-211 nor BETd-246 caused significant weight loss
- synergy in combination with BM-1197, ABT-263 and A-1155463 (TNBC cell lines [8]; in 6 of the 7 cell lines): Modest to strong synergy
- strong synergistic induction of apoptosis in combination with ABT-199 (TNBC cell lines [8]; panel of TNBC cell lines): only observed in MDA-MB-468
- MCL1 protein levels in tumors (BET proteins [9]; as early as 3 h after treatment): markedly reduced
- duration of BET protein reduction in tumors (BET proteins [9]; single IV dose 10 mg/kg): at least 9 h
- reduction of the levels of BET proteins in tumors (BET proteins [9]; single IV dose 10 mg/kg, as early as 1 h): > 80%
- drug exposure in plasma and WHIM24 tumors [10]: reasonable drug exposure

SMILES: CCn1nc(C2CC2)cc1Nc1nc(C(=O)NCCCCCc2cccc3c2CN(C2CCC(=O)NC2=O)C3=O)nc2[nH]c3cc(-c4c(C)noc4C)c(OC)cc3c12 (stereo not drawn) [BETd-260]
- BET protein levels in xenograft tumors (BET proteins [11]): effectively reduced BET protein levels
- drug exposure in plasma and xenograft tumor tissue [4]: much higher than that of BETd-246
- times more potent than BETd-246 in growth inhibition (TNBC cell lines [5]; TNBC cells): 2-7 times
- BET protein levels in xenograft tumors (BET proteins [12]): effectively reduced BET protein levels
- effect on BET protein levels (BRD2, BRD3 and BRD4): potently depleted BET proteins at low nanomolar concentrations
- drug exposure in plasma and xenograft tumor tissue [6]: much higher than that of BETd-246
- antitumor activity ([7]; 5 mg/kg, 3 times per week for 3 weeks, compared with BETd-246 at 10 mg/kg): much stronger antitumor activity than BETd-246
- weight loss or overt toxicity [7]: Neither BETd-246 nor BETd-260 caused significant weight loss

SMILES: CCn1nc(C2CC2)cc1Nc1nc(COC)nc2[nH]c3cc(-c4c(C)noc4C)c(OC)cc3c12 [BETi-211]
- tumor growth inhibition ([2]; 50 mg/kg, daily, 5 days a week for 2 weeks): failed to achieve tumor growth inhibition
- weight loss or apparent toxicity [2]: No significant weight loss
- increase of BRD2 protein level (MDA-MB-468 cells; 1000 nM, MDA-MB-468): 2 fold
- growth inhibition (TNBC cell lines [5]; at 2.5 μM, achieved in 2 of the 13 cell lines): ≥ 90%
- IC50 (TNBC cell lines [5]): < 1000 nM
- effect on BET protein levels (BRD2, BRD3 and BRD4): did not degrade BET proteins
- Ki (BET proteins [13]): < 1 nM
- times more potent than RX-37, JQ-1, OTX-015 or IBET-762 (BET proteins [13]): 10-100 times
- apoptosis induction (TNBC cell lines [14]; 1000 nM, 48 h treatment): 3-25%
- weight loss or apparent toxicity (WHIM24 PDX model): Neither BETi-211 nor BETd-246 caused significant weight loss
- synergism with either BM-1197 or ABT-263 (TNBC cell lines [8]): No clear synergism

SMILES: Cc1sc2c(c1C)C(c1ccc(Cl)cc1)=N[C@@H](CC(=O)OC(C)(C)C)c1nnc(C)n1-2 [JQ1]
- expression of BRD2 and MCL1 (MCL1): increased expression of BRD2 and MCL1

SMILES: O=C1CCC(N2C(=O)c3ccccc3C2=O)C(=O)N1 (stereo not drawn) [Thalidomide, thalidomide, reference compound]
- effect on BET protein levels (BRD2, BRD3 and BRD4): no significant effect
- effect on apoptosis induction and cell proliferation (TNBC cell lines [14]; alone): no significant effect

SMILES: Cc1sc2c(c1C)C(c1ccc(Cl)cc1)=N[C@@H](CC(=O)NCCCCNC(=O)COc1cccc3c1C(=O)N(C1CCC(=O)NC1=O)C3=O)c1nnc(C)n1-2 (stereo partly drawn) [dBET1, reference compound]
- BET protein depletion (BRD2, BRD3 and BRD4; 500 nM, MDA-MB-468 cells, 12 h): effectively depleted BET proteins
- expression of BRD2 and MCL1 (MCL1): downregulated MCL1 expression
